Screens as filed in PubChem BioAssay.
Only some compounds are listed: those with a hit (about 4.9% of all), similar ones and a draw of the others.
STAT3 act = STAT3 signaling activation | U3A cells, IL-6 STAT3-luciferase reporter, luminescence; 100% = signal with IL-6 EC80 alone | activation (% of control), % at 5.6 µM | 190,000 tested, 0.91% active;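 active = activation above the screen-wide mean of compound activation plus 3 SD, cut at about 130% in these data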
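system = STAT3-luciferase reporter U3A cells | reagent = IL-6 stimulus at 33 ng/mL final | timing = 1 h compound pre-exposure, 6 h IL-6 stimulation, 37 °C | measured by = luminescence | evaluation = % activation versus median of IL-6-stimulated wells | control set = IL-6-only wells as 100% reference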
STAT1 activator = STAT1 signaling activation; activation (% of control), % at 5.5 µM; 200,000 tested, 2.6% active; NIH 3T3 STAT1-luciferase reporter, IFN-gamma, luminescence; 100% = IFN-gamma alone, no compound;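 active = activation above the screen-wide mean activation plus 3 SD, cut at about 130% in these data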
NF-kB neuron act = raises NF-kB expression in human neuronal cells; fold change at 12.5 µM; NF-kB reporter expression; stronger effect = higher value; AID 1239; 190,000 tested, 1.6% active; in the data active = fold change above about 3.3
APP 5'UTR act = APP 5'UTR luciferase reporter activation; 190,000 tested, 1% active; SH-SY5Y APP 5'UTR luciferase reporter, luminescence; zero percent = DMSO vehicle wells; activation, % at 2 µM; AID 1276;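 active = activation above a set limit, based on mean plus 3 SD of controls, cut at about 140% in these data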
STAT1 blocker = reduces IFN-gamma driven STAT1 reporter signal; NIH 3T3 STAT1-luciferase reporter, luminescence; inhibition, % at 5.5 µM; 200,000 tested, 0.35% active;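 active = inhibition above a set limit, the mean inhibition across all tested compounds plus 3 SD, cut at about 34% in these data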
STAT3 inh = reduces IL-6 driven STAT3 reporter signal | U3A cells, IL-6 STAT3-luciferase reporter, luminescence; host cell line lacks STAT1 | inhibition, % at 5.5 µM | 190,000 tested, 0.89% active | AID 862;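 active = inhibition above the mean inhibition across all screened compounds plus 3 SD, cut at about 44% in these data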
Numbers stand for hits; - = inactive; . = not tested or not shown.

SMILES	STAT3 act	STAT1 activator	NF-kB neuron act	APP 5'UTR act	STAT1 blocker	STAT3 inh
CCOc1c2ccc(C(=O)NCCc3cccs3)cc2nn1CC	-	144	-	-	-	-
CSCCC(NC(=O)c1ccccc1C)C(=O)O (configuration not stated)	-	-	-	-	-	-
N#Cc1cnc(SCCc2ccccc2)nc1N	-	-	-	-	-	-
O=S(=O)(c1ccc(Cl)cc1)N1CCC(O)(CN2CCN(Cc3ccccc3)CC2)CC1	-	-	-	-	-	-
CCn1c(O)c(C2=c3ccccc3=NC2=O)c2cc(Br)ccc21	133.9	-	-	-	-	-
CC1(C)CC(=O)c2cc(N=C/C(C(=O)c3ccccc3)=C(\O)c3ccccc3)c(=O)oc2C1	-	132.5	-	-	-	-
COc1ccc(-c2nc3c(-c4ccccc4)cnn3cc2C)cc1F	-	-	-	-	-	-
COC(=O)CS(=O)(=O)c1ccsc1C(=O)Nc1ccc(F)cc1	-	-	-	-	-	-
CN1CCc2c(c3c(n2C)CCN(C)[C@H]3c2ccccc2F)[C@@H]1c1ccccc1F	-	-	-	-	-	-
Cn1c(-c2ccc3ccccc3n2)nc2cnccc21	-	133.0	-	-	-	-
CCOC(=O)C1=C(Cc2ccc(Cl)cc2)C(=O)c2ccccc2C1=O	-	-	-	-	-	-
CC/C(=C1/C(=O)CC(C)(C)C(C(=O)OC)C1=O)N1CCCC1 (configuration not stated)	-	-	-	-	-	-
Cc1ccccc1N=C1Nc2ccccc2CS1	-	-	4.63	-	-	-
Cc1csc(NC(=O)/C=C/c2ccc3c(c2)OCO3)n1	-	-	-	-	43.6	88.0
O=C(Nc1cc(C(F)(F)F)ccc1N1CCCCC1)c1ccco1	-	-	-	-	-	-
COC(=O)C(CC(=O)c1cccc(OC)c1)c1ccc(F)cc1 (configuration not stated)	-	-	-	-	-	-
O=C(CNC(=S)N(Cc1ccccc1)Cc1cccnc1)NC1CCCCC1	-	-	-	.	-	-
C/C(=N\NC(=O)c1nn(C)cc1Br)c1ccc(NC(=O)c2ccncc2)cc1	-	131	-	-	-	-
O=C(Nc1cnc2sccn2c1=O)c1ccc(Cl)cc1Cl	-	132	-	-	-	-
Fc1ccccc1N=C1NN=C(c2ccccc2)CS1	-	143	4.6	158	-	-
CNc1ccc(/C=C(\C#N)c2ccccn2)cc1[N+](=O)[O-]	-	139	-	-	-	-
CN(C)c1cccc(C(=O)Nc2cccc(F)c2)c1	-	132	-	-	-	-
CC(CC(=O)N1CCN(c2ccc(C(F)(F)F)cn2)CC1)n1ccnc1 (configuration not stated)	-	-	-	-	-	-
Cc1cc(C)cc(C(=O)Nc2ccc(N3CCCC3)cc2)c1	-	150.6	-	146.4	-	-
O=[N+]([O-])c1ccc(C2Nc3cccc4cccc(c34)N2)cc1	134	-	-	-	-	-
SMILES	STAT3 act	STAT1 activator	NF-kB neuron act	APP 5'UTR act	STAT1 blocker	STAT3 inh
O=C(Nc1ccc(N2CCCCCC2)cc1)c1ccccc1Cl	-	147.0	4.71	-	-	-
COC(=O)c1c(NC(=O)C2CCCCC2C(=O)O)sc2c1CCCCC2 (configuration not stated)	-	130	-	-	-	-
CCCCC(=O)Nc1nc2ccc(C(=O)OC)cc2s1	-	129	-	-	-	-
CCOC(=O)CSc1nc(-c2ccc3c(c2)OCO3)ccc1C#N	-	-	-	201.8	-	-
O=C(NC(=O)c1ccc(Cl)cc1)OC1CCCCC1	-	-	-	-	-	-
CC(=O)c1cccc(CN2CCCC(CCC(=O)NCc3ccccc3F)C2)c1 (configuration not stated)	-	-	-	-	-	-
C(=N\Nc1ncnc2ccccc12)/c1ccccc1	-	132	6	-	-	-
Cc1ccc(Cn2ncc3c(N4CCN(c5ccccc5C)CC4)ncnc32)cc1	-	-	-	-	-	-
CCC(C)NS(=O)(=O)c1ccc(OCC(=O)N2CCC(C)CC2)cc1 (configuration not stated)	-	-	-	-	-	-
CCCOc1ccc(-c2cnc(N)s2)cc1	-	133.4	-	-	-	-
Cc1nc(-c2ccc(NC(=O)C3CCCCC3)cc2)cs1	-	137.9	3.51	167.4	-	-
Cc1ccc2nc(-c3cccc(S(=O)(=O)N(C)C)c3)cn2c1	-	136.2	-	-	-	-
N#C/C(=C\c1ccc(Cl)c([N+](=O)[O-])c1)c1ccccn1	-	-	-	-	-	-
O=[N+]([O-])c1ccc(O)c(C=Nc2ccc3nc(-c4ccccc4)[nH]c3c2)c1	-	140	-	-	-	-
